From ChEMBL document CHEMBL4425103, “Diving into the Water: Inducible Binding Conformations for BRD4, TAF1(2), BRD9, and CECR2 Bromodomains” (J Med Chem, 2016)

Key:
[1] = target: Chromatin remodeling regulator CECR2 (Homo sapiens, UniProt Q9BXF3); test: Binding affinity to wild type CECR2 (unknown origin) assessed as change in melting temperature at 10 uM by SYPRO red dye based differential scanning fluorimetry
Procedure, shortened: (§1)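 Differential scanning fluorimetry: aggregate removed by centrifugation, then bromodomain at 4 µM final with 10X SYPRO Red, 10 µM compound and 0.2% DMSO in 20 mM HEPES pH 7.7, 100 mM NaCl. Heated 25 to 95 °C, fluorescence read at 1 °C steps. Apparent Tm taken from melt curves; mean of at least five wells for CECR2.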

[2] = test system: T1, Chromatin remodeling regulator CECR2 (Homo sapiens), Q9BXF3 [Y520I]; test: Binding affinity to CECR2 Y520I mutant (unknown origin) assessed as change in melting temperature at 10 uM by SYPRO red dye based differential scanning fluorimetry; procedure, shortened: as §1
T1 sequence (whole entry): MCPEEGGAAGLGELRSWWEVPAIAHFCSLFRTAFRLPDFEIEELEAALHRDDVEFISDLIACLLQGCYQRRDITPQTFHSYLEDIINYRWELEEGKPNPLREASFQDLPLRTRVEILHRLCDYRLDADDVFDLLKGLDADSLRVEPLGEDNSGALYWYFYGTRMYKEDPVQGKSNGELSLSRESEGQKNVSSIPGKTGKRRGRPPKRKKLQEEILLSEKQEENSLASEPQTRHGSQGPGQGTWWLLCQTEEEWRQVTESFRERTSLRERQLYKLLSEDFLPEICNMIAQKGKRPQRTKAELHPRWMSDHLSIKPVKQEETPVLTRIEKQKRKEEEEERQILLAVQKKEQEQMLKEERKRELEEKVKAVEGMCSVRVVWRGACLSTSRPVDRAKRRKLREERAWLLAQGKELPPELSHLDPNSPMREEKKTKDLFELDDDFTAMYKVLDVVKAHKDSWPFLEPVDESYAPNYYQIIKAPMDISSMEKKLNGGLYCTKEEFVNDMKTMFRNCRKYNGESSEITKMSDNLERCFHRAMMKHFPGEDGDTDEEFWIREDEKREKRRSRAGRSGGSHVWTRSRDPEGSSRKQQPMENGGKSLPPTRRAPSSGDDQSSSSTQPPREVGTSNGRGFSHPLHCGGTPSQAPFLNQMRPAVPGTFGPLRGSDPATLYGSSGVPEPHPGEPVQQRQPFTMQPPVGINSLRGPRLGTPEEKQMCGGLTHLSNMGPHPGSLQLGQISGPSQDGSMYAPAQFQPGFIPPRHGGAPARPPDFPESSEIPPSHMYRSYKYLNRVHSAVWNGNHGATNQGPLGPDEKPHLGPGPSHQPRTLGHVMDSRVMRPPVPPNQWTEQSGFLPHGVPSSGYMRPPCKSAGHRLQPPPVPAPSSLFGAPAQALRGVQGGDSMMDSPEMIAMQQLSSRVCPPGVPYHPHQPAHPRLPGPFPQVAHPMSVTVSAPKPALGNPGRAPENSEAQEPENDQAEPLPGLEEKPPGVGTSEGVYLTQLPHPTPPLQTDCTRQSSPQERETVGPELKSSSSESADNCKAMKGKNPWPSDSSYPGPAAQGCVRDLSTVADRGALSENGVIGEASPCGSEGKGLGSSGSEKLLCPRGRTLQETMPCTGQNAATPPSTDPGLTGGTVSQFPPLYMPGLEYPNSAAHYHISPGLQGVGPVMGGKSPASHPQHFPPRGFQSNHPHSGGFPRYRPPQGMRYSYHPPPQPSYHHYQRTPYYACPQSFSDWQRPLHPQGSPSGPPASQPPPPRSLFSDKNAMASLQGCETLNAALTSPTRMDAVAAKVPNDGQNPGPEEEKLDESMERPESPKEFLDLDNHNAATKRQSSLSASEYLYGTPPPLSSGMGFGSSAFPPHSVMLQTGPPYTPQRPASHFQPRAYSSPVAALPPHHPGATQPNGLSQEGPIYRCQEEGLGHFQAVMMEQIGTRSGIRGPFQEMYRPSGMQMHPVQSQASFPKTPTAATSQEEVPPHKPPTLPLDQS

Chain of Chromatin remodeling regulator CECR2 (Q9BXF3 whole entry, looked up): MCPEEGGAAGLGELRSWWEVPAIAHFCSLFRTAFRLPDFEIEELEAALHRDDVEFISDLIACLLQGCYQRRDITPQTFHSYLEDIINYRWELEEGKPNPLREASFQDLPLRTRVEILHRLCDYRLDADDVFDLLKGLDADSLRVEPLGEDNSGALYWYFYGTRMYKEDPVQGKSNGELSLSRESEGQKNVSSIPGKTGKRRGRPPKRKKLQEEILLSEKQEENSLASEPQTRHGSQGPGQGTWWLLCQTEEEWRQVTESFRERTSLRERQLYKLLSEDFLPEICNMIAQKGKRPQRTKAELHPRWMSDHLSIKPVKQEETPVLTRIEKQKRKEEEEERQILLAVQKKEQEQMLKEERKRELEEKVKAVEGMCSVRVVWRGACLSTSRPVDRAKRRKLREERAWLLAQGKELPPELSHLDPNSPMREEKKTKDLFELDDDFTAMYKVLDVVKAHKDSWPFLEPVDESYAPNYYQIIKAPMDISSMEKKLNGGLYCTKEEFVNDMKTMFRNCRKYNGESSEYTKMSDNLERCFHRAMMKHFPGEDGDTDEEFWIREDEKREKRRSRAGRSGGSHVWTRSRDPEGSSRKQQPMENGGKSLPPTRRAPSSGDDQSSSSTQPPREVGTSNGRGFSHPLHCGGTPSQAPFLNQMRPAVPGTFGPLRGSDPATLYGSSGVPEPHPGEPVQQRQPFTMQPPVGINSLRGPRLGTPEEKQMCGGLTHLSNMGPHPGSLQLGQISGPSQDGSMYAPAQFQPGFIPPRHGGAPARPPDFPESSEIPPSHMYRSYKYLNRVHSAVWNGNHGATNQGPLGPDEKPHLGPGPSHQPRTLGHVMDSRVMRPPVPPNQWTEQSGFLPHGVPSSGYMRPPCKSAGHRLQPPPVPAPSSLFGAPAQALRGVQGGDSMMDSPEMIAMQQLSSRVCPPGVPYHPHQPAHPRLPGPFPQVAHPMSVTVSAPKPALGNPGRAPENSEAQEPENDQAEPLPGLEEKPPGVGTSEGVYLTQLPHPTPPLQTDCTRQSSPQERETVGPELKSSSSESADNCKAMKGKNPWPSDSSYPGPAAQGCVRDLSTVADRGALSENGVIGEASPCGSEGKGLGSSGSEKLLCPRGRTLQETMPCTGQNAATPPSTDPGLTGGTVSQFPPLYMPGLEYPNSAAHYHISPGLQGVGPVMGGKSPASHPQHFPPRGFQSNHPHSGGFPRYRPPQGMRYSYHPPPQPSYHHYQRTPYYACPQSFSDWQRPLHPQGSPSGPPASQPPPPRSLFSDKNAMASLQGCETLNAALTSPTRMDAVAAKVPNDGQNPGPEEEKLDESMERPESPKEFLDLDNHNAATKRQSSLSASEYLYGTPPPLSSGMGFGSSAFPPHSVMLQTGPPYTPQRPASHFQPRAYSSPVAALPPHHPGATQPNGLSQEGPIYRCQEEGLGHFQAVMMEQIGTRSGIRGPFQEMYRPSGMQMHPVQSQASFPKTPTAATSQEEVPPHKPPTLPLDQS

| Structure (SMILES) | ΔTm [1] | ΔTm [2] |
| --- | --- | --- |
| CN(C)C(=O)c1cccc(-c2cn(C)c(=O)c3[nH]ccc23)c1 | 6 °C | 3 °C |
| C=CCn1cc(-c2cccc(C(=O)N(C)C)c2)c2cc[nH]c2c1=O | 6 °C | -1 °C |
